# Reference: the M2OR odorant receptor database
# Tests used:
# Details in all cases: stereoisomer not certain
# [1] = target: T1, OR2A7 (Homo sapiens) (UniProt Q96R45)
# T1 sequence (whole entry): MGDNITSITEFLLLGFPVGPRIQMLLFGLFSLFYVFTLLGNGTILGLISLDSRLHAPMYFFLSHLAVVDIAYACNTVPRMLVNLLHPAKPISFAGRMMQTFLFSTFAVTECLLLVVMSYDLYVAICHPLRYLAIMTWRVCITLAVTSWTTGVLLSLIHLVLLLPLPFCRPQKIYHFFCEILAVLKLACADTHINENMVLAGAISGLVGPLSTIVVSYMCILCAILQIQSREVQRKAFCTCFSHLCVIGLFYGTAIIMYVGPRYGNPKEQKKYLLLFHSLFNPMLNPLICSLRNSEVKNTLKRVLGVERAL
# Summary of the method: (§1)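 Assay methods differ from source to source, frequently being transient luciferase assays in mammalian cell lines. For each receptor–molecule pair, the label responsive (active) applies when the original authors judged the measured signal statistically different from baseline, and non-responsive (inactive) applies otherwise.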
# [2] = target: OR2AE1 (Homo sapiens) (UniProt Q8NHA4)
# Summary of the method: as §1
# [3] = target: OR2AG1 (Homo sapiens) (UniProt Q9H205)
# Summary of the method: as §1
# [4] = target: OR2AG2 (Homo sapiens) (UniProt A6NM03)
# Summary of the method: as §1
# [5] = target: OR2AJ1 (Homo sapiens) (UniProt Q8NGZ0)
# Summary of the method: as §1
# [6] = target: OR2AK2 (Homo sapiens) (UniProt Q8NG84)
# Summary of the method: as §1
# [7] = target: OR2AP1 (Homo sapiens) (UniProt Q8NGE2)
# Summary of the method: as §1
# [8] = target: OR2AT4 (Homo sapiens) (UniProt A6NND4)
# Summary of the method: as §1
# [9] = target: T2, OR2B11 (Homo sapiens) (UniProt Q5JQS5)
# T2 sequence (whole entry): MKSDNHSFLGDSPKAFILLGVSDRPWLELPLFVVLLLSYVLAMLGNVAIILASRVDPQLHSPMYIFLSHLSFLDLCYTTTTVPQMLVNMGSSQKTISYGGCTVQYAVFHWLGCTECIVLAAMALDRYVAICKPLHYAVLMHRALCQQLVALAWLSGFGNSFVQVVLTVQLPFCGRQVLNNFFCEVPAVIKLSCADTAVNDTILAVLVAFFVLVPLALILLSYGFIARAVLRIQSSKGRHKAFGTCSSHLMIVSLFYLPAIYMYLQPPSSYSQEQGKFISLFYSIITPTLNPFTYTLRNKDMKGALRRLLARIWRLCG
# Summary of the method: as §1
# [10] = target: OR2B2 (Homo sapiens) (UniProt Q9GZK3)
# Summary of the method: as §1
# [11] = target: OR2B6 (Homo sapiens) (UniProt P58173)
# Summary of the method: as §1
# [12] = target: T3, OR2C1 (Homo sapiens) (UniProt O95371)
# T3 sequence (whole entry): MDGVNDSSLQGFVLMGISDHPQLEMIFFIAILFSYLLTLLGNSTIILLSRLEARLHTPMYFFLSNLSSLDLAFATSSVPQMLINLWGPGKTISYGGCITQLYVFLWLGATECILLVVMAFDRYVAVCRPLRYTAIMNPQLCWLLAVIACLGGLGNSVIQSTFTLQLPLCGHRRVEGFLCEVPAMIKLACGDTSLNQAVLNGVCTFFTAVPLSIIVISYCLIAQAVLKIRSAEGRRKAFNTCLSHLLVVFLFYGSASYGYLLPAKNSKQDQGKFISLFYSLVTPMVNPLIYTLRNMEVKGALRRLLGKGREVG
# Summary of the method: as §1
# [13] = target: T4, OR2B3 (Homo sapiens) (UniProt O76000)
# T4 sequence (whole entry): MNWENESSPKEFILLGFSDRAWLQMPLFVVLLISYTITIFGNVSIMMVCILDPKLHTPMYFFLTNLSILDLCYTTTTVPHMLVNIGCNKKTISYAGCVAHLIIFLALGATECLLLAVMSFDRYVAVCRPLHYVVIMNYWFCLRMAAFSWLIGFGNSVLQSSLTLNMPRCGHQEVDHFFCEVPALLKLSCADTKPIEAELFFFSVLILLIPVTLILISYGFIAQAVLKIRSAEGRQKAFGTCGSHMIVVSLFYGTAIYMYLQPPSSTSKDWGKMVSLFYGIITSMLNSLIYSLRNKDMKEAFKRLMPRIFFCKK
# Summary of the method: as §1
# [14] = system: OR2A5 I126V A202S A255T
# Summary of the method: as §1
# [15] = system: OR2A7
# Summary of the method: as §1
# [16] = system: OR2BB
# Summary of the method: as §1
# Target sequence in this assay (as listed by the source): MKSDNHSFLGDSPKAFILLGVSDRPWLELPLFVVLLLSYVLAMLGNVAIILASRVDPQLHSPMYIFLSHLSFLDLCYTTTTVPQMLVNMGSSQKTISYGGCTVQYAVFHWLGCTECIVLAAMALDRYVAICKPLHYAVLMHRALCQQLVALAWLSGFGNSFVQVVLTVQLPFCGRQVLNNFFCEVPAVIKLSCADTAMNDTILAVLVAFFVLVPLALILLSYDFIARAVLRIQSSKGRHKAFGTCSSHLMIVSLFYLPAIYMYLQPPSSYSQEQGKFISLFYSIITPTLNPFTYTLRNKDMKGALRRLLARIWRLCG
# [17] = system: OR2BB; remark: listed apart in the source
# Summary of the method: as §1
# Target sequence in this assay (as listed by the source): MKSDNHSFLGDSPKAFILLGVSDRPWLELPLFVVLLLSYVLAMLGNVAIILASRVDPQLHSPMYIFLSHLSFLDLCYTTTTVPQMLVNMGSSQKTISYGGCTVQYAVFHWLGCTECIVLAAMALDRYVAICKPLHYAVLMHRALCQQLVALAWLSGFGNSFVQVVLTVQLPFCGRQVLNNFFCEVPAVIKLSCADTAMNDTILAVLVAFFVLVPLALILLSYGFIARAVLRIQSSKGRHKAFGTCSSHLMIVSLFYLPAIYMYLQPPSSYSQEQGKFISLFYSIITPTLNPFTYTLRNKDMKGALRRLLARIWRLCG
# [18] = system: OR2BB; remark: listed apart in the source
# Summary of the method: as §1
# Target sequence in this assay (as listed by the source): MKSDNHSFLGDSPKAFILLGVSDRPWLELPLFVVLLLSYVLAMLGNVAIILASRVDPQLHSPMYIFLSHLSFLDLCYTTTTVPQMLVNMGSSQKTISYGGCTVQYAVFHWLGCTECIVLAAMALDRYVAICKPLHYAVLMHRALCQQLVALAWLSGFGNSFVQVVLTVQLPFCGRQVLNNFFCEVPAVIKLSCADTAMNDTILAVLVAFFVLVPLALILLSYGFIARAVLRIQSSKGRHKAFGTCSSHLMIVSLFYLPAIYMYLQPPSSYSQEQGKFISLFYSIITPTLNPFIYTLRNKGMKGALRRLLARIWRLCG
# [19] = system: OR2BB; remark: listed apart in the source
# Summary of the method: as §1
# Target sequence in this assay (as listed by the source): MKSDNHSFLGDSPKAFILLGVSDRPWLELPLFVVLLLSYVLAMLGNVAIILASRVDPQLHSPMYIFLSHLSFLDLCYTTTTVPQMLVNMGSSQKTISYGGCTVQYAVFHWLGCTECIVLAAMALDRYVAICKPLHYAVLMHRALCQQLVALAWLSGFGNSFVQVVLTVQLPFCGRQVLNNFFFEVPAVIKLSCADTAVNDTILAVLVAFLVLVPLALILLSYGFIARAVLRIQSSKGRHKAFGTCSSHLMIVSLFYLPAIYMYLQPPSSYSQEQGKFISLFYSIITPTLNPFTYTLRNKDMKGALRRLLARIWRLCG
# [20] = system: OR2BB; remark: listed apart in the source
# Summary of the method: as §1
# Target sequence in this assay (as listed by the source): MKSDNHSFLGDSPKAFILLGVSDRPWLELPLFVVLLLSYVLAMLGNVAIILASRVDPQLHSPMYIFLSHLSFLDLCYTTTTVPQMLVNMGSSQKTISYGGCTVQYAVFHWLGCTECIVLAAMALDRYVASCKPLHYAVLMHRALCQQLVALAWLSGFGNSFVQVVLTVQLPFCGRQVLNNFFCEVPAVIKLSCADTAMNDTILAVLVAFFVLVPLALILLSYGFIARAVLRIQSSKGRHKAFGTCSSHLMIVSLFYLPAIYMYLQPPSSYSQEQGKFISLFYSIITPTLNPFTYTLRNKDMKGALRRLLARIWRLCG
# OR2AT4 (Homo sapiens), sequence (A6NND4 whole entry): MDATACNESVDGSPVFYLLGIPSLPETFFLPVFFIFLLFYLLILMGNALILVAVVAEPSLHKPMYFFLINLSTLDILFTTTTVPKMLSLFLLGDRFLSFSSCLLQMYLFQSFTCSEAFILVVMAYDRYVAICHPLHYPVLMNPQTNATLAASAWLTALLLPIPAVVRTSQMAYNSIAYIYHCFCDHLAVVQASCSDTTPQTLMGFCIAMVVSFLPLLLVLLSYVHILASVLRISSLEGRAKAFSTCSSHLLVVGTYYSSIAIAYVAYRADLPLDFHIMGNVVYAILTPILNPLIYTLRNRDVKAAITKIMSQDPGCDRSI
# OR2B2 (Homo sapiens), sequence (Q9GZK3 whole entry): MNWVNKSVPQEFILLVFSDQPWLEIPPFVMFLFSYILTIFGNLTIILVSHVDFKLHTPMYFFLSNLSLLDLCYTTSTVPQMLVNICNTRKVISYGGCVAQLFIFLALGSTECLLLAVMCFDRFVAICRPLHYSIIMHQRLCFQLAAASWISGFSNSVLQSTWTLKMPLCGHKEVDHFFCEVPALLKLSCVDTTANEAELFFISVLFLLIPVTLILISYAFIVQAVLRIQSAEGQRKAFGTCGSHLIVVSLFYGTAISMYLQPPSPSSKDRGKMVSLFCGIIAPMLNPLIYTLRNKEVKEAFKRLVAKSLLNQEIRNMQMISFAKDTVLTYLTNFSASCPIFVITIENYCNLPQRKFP
# OR2B6 (Homo sapiens), sequence (P58173 whole entry): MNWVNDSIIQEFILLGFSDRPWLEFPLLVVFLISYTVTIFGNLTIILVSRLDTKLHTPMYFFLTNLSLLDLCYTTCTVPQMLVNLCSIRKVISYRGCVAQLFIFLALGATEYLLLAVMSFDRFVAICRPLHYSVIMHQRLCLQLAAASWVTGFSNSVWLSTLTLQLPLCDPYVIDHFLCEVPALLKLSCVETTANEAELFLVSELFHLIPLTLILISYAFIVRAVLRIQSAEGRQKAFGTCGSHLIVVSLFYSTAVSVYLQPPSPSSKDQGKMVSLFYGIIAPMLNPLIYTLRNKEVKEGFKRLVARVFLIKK
# OR2AE1 (Homo sapiens), sequence (Q8NHA4 whole entry): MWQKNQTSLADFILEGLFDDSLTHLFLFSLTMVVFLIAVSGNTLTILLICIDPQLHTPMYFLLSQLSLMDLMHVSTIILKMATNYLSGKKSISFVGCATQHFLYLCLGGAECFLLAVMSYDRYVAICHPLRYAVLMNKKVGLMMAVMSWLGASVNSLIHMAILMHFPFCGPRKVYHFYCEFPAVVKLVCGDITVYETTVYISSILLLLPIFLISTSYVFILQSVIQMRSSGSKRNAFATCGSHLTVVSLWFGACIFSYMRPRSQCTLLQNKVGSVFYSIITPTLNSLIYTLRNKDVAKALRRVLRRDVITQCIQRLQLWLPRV
# OR2AG1 (Homo sapiens), sequence (Q9H205 whole entry): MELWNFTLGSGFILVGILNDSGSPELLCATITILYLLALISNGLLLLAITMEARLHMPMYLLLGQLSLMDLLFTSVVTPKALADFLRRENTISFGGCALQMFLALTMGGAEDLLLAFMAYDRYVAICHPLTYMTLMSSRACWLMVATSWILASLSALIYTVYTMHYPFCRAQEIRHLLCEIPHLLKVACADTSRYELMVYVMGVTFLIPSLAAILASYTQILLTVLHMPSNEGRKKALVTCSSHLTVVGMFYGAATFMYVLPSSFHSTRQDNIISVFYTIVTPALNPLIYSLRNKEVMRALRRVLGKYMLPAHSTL
# OR2AP1 (Homo sapiens), sequence (Q8NGE2 whole entry): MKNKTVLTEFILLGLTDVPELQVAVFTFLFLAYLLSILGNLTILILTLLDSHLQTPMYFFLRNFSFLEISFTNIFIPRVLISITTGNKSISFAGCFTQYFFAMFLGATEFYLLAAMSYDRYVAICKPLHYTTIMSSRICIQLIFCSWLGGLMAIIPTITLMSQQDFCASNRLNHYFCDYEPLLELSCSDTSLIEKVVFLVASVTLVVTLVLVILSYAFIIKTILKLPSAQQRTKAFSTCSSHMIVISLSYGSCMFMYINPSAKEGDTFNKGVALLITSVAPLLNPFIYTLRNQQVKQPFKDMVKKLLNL
# OR2AG2 (Homo sapiens), sequence (A6NM03 whole entry): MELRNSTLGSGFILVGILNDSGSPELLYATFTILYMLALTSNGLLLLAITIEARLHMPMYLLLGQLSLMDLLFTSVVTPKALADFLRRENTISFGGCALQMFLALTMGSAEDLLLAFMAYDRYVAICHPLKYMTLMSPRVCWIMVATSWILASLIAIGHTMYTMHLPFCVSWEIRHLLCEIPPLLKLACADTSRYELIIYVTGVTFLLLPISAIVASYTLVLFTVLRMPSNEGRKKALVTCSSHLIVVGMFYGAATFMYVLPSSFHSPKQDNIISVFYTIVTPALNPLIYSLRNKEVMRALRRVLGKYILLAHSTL
# OR2AK2 (Homo sapiens), sequence (Q8NG84 whole entry): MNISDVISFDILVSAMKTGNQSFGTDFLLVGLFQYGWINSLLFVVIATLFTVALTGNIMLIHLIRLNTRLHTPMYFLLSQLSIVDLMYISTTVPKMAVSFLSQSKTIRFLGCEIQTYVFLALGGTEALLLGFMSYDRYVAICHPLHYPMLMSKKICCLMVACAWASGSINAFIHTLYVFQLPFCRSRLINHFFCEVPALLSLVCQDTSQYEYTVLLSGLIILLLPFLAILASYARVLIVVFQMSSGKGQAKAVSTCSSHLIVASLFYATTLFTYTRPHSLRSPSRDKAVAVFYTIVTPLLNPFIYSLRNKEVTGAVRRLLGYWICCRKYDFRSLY
# OR2A7, sequence (as listed by the source): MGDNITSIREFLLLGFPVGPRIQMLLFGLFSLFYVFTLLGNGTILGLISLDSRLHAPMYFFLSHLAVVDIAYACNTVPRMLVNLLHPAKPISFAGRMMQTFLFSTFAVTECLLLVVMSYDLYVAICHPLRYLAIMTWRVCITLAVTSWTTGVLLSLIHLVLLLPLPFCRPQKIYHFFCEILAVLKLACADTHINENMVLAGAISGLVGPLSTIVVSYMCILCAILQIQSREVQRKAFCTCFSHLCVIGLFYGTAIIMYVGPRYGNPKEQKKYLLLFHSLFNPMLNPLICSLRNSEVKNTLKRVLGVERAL
# OR2AJ1 (Homo sapiens), sequence (Q8NGZ0 whole entry): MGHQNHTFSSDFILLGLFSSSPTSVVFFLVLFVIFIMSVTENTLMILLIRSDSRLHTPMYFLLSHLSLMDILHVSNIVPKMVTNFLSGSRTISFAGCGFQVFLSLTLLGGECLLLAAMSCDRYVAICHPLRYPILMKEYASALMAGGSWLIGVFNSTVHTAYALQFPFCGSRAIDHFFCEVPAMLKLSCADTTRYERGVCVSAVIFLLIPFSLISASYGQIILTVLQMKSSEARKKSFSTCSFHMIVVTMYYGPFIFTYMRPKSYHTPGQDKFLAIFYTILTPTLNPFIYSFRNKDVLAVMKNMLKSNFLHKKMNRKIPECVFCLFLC
smiles,measurement,setting,value
Cc1c([N+](=O)[O-])c(C)c([N+](=O)[O-])c(C(C)(C)C)c1[N+](=O)[O-],odorant receptor agonist call,[1],inactive
same,odorant receptor agonist call,[2],inactive
same,odorant receptor agonist call,[3],inactive
same,odorant receptor agonist call,[4],inactive
same,odorant receptor agonist call,[5],inactive
same,odorant receptor agonist call,[6],inactive
same,odorant receptor agonist call,[7],inactive
same,odorant receptor agonist call,[8],inactive
same,odorant receptor agonist call,[9],inactive
same,odorant receptor agonist call,[10],inactive
same,odorant receptor agonist call,[11],inactive
same,odorant receptor agonist call,[12],inactive
O=Cc1ccccc1,odorant receptor agonist call,[13],inactive
C=CCc1ccccc1,odorant receptor agonist call,[12],inactive
C=CCOC(=O)Cc1ccccc1,odorant receptor agonist call,[14],inactive
same,odorant receptor agonist call,[1],inactive
same,odorant receptor agonist call,[15],inactive
same,odorant receptor agonist call,[2],inactive
same,odorant receptor agonist call,[3],inactive
same,odorant receptor agonist call,[4],inactive
same,odorant receptor agonist call,[6],inactive
same,odorant receptor agonist call,[7],inactive
same,odorant receptor agonist call,[8],inactive
same,odorant receptor agonist call,[9],inactive
same,odorant receptor agonist call,[10],inactive
same,odorant receptor agonist call,[13],inactive
same,odorant receptor agonist call,[11],inactive
same,odorant receptor agonist call,[16],inactive
same,odorant receptor agonist call,[17],inactive
same,odorant receptor agonist call,[12],inactive
COc1ccc(C=O)cc1,odorant receptor agonist call,[1],inactive
O=c1cc(O)c2ccccc2o1,odorant receptor agonist call,[12],inactive
C=CCc1ccc(OC)cc1,odorant receptor agonist call,[13],inactive
Cc1cccc(C)c1,odorant receptor agonist call,[1],inactive
CCC1CCC(=O)O1 (configuration not stated),odorant receptor agonist call,[12],inactive
O=CC=Cc1ccccc1,odorant receptor agonist call,[9],active
same,odorant receptor agonist call,[13],inactive
same,odorant receptor agonist call,[16],inactive
same,odorant receptor agonist call,[18],inactive
same,odorant receptor agonist call,[17],inactive
same,odorant receptor agonist call,[19],inactive
same,odorant receptor agonist call,[20],active
